Screening results from PubChem BioAssay.
Hits are enriched below; roughly 1.4% of the tested compounds scored in any of these assays.
thrombin 1536 = inhibitors of human thrombin. inhibition, % at 5 µM. P00734. 0.26% of 220,000 active. alpha-thrombin, Boc-VPR-AMC fluorogenic substrate cleavage. AID 1046;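 active = inhibition at or above 40%; inactive = inhibition below 40%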;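 note: 0% = enzyme with no compound and 100% = wells without enzyme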
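Assay system: human alpha-thrombin enzyme. Reagent: Boc-VPR-AMC substrate, 15 µM final. Compound dosing: one concentration per compound, 5 µM, with 0.2% DMSO. Incubation: room-temperature reaction. Technique: AMC fluorescence, 355/460 nm. Measure: % inhibition relative to enzyme controls and enzyme-free blanks.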
FXIa inh 1536 = inhibitors of human coagulation factor XIa | 0.14% of 220,000 active | inhibition, % at 5 µM | P03951 | AID 798 | purified FXIa, Boc-Glu-Ala-Arg-AMC fluorogenic substrate;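 active = inhibition of at least 40%; inactive = inhibition below 40%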;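 note: fluorescence of freed AMC excited at 355 nm; 0% = enzyme without compound and 100% = no enzyme blank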
hK5 inh = kallikrein 5 (human) inhibition. 0.59% of 210,000 active. recombinant hK5, fluorogenic AMC substrate cleavage. AID 873. Q9Y337. inhibition, % at 5 µM;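 active = inhibition of 40% or more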;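 note: 0% = enzyme controls without compound and 100% = no-enzyme blanks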
Target sequence (Q9Y337 67-293 limits assumed): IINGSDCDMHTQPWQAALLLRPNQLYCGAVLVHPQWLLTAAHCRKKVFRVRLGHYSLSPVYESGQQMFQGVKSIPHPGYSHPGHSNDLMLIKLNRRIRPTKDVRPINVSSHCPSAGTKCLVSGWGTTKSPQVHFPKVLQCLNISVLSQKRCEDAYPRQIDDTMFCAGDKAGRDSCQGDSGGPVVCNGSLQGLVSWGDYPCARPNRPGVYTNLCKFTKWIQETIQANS
Calpain2 inh = calpain II (pig) inhibition. inhibition, % at 16 µM. purified calpain II, fluorogenic peptide substrate, 30 min. AID 1236. 0.37% of 220,000 active;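 active = inhibition above about 50%, limit read from the data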
FXIIa inh = factor XIIa (human) inhibition; 0.3% of 220,000 active; inhibition, % at 5 µM; AID 800; P00748; purified FXIIa, Boc-QGR-AMC fluorogenic substrate, 2 h; in the data active = inhibition above about 40%;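 note: 0% = enzyme with no compound and 100% = blank without enzyme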
Numbers without * were called inactive; i = inactive; nt = no result given.

SMILES	thrombin 1536	FXIa inh 1536	hK5 inh	Calpain2 inh	FXIIa inh
O=C(O)c1ccc(CSc2nnc(-c3ccncc3)n2CC2CCCO2)cc1 (configuration not stated)	1	-3	16	17	11
Cc1ccc2c(c1)NC(=O)C(CC(=O)NCCCN1CCCCC1C)O2 (configuration not stated)	13	3	47*	-4	12
CCN(CC)S(=O)(=O)c1ccc2c(c1)c(=O)c(C(=O)NCCOC)cn2C	-4	-4	1	4	5
CC(C)CCN(C(=S)NC(=O)C1CCCCC1)c1c(N)n(Cc2ccccc2)c(=O)[nH]c1=O	13	8	10	64*	17
CCN1CCN(C(c2cccs2)C(C)NS(=O)(=O)c2ccccc2)CC1 (configuration not stated)	-5	0	-2	57*	13
NNC(=O)CNC(=O)CNS(=O)(=O)c1ccccc1	nt	2	-2	-18	5
OC(CNCC(c1ccc(Cl)cc1Cl)c1c[nH]c2ccccc12)c1ccccc1 (configuration not stated)	-6	2	-2	48	10
Nn1c(SCC(=O)Nc2ccc(F)cc2F)nnc1-c1cccnc1	34	10	41*	-2	34
CC(C)Cn1c(N)c(C(=O)COC(=O)c2ccncc2)c(=O)n(C)c1=O	2	6	3	-17	0
Fc1ccccc1Cc1noc(CN(Cc2ccccn2)CC2CCCO2)n1 (configuration not stated)	-3	-2	nt	-14	4
CCOC(=O)C1=C(C)N=C2SCCC(=O)N2C1c1sccc1C (configuration not stated)	8	-8	3	-3	23
Cc1ccc(Cl)cc1NS(=O)(=O)c1c(C)[nH]c(=O)[nH]c1=O	104*	-3	30	14	0
O=C(Nc1ccc(Cl)cc1)C1CCCN(S(=O)(=O)c2cnc[nH]2)C1 (configuration not stated)	2	7	-4	-17	15
CCN(CC)C(=O)C(=O)c1ccn(-c2c(C)csc2C(=O)OC)c1	-1	-5	-12	7	0
CC(=O)n1nc(-c2ccc(Cl)cc2)nc1NCc1ccco1	47*	-12	1	14	15
Cc1ccc(S(=O)(=O)N2CCN(C(C(=O)Nc3ccc(F)cc3)c3ccccc3)CC2)cc1 (configuration not stated)	33	18	46*	-18	11
Cc1ccccc1NC(=O)CC1(c2ccc(N(C)C)cc2)C(=O)c2ccccc2C1=O	0	4	-6	-50	15
C/C(=N\Nc1ccc(Cl)c(C(=O)O)c1)c1cccc([N+](=O)[O-])c1	56*	39	32	32	32
CC(C)c1nc(SCc2c(F)cccc2Cl)c2c(=O)n(C)c(=O)n(C)c2n1	15	10	65*	8	23
Cc1ccc(/C=N/n2cnnc2)s1	18	9	53*	18	16
CCc1ccc(NC(=O)C(=O)NCCOc2ccccc2Cl)cc1	-4	-8	-13	-8	-4
CCOc1ccccc1C(=O)N1c2ccccc2Sc2ccccc21	-2	-5	-9	55*	9
COc1ccc(Cn2c(=O)c3c(nc(NCCO)n3C)n(C)c2=O)cc1	-7	-3	1	18	-4
Cc1oc(-c2ccc(Cl)cc2)cc1C(=O)/C(C#N)=C/Nc1cccc(OC(F)(F)F)c1	-2	-3	15	-19	5
CCC(=O)Nc1ccc(NC(=O)CSc2nnnn2-c2ccc3c(c2)OCCO3)cc1	0	-2	0	13	7
SMILES	thrombin 1536	FXIa inh 1536	hK5 inh	Calpain2 inh	FXIIa inh
O=C(N[C@@H](Cc1ccccc1)C(=O)OCc1ccccc1)c1nc[nH]c1C(=O)N1CCN(c2ccccc2)CC1	-2	-1	1	51*	3
COCC(C)N=C1NN=C(c2c[nH]c3ccccc23)CS1 (configuration not stated)	3	4	-8	5	13
COc1ccc(OC)c(NC(=O)C(C)Oc2ccc(Br)cc2)c1 (configuration not stated)	0	-3	-20	27	-7
O=C(NC1CCN(Cc2ccccc2)CC1)c1ccc2c(c1)[nH]c(=O)n2Cc1ccc(F)cc1	2	-3	1	-23	8
CCOC(=O)CSC1=NC(=O)/C(=C\c2ccc(OC(C)=O)cc2)S1	20	13	53*	24	17
NC(=O)COC(=O)c1cccc(S(=O)(=O)N2CCN(c3ccc(F)cc3)CC2)c1	-2	-4	-6	0	-1
CCOC(=O)CNc1nc(Cl)c(C#N)s1	-5	-1	-3	7	7
Cc1ccc(C(=O)n2nc(-c3ccccc3)nc2NCc2ccco2)cc1	12	5	11	0	12
O=C(Nc1nc(-c2ccccc2)cs1)c1cccs1	-5	-6	-9	0	2
CCOC(=O)CSc1nnc(CNC(=O)c2ccc(S(=O)(=O)N3CCCC3)cc2)n1C	48*	3	48*	37	4
COc1ccc(S(=O)(=O)NC2CC(C)(C)NC(C)(C)C2)cc1C(C)C	1	0	3	13	7
CCOC(=O)N1CCN(C(=O)c2oc3ccc(S(=O)(=O)N4CCCCCC4)cc3c2C)CC1	-1	9	-12	34	15
O=C(c1ccc(COc2ccccc2Br)o1)N1CCN(c2ccccn2)CC1	12	8	50*	22	16
CCc1cc(-c2[nH]ncc2-c2nc3ccccc3n2C)c(O)cc1O	17	75*	21	20	14
COc1nc2ccccc2nc1OC	2	3	4	-10	7
COc1ccc(-n2nc(C(=O)c3cccs3)cc(-c3nc4ccccc4[nH]3)c2=N)cc1	57*	14	-19	6	20
O=c1[nH]nc(SCc2nnc(-c3ccc([N+](=O)[O-])cc3)o2)n1C1CCCCC1	44*	0	1	10	6
Cc1noc(C)c1CSc1nc2ccccc2c(=O)n1-c1ccc(F)cc1F	0	26	-3	77*	43*
CC(=O)c1ccc(NC(=O)COC(=O)c2nc(Cl)ccc2Cl)cc1	4	-1	3	-26	13
c1ccc(-c2csc3ncnc(NCC4COc5ccccc5O4)c23)cc1 (configuration not stated)	18	17	57*	25	41*
O=C(N[C@@H](Cc1ccccc1)C(=O)OCc1ccccc1)c1nc[nH]c1C(=O)NCc1ccccc1	-3	-1	-4	28	9
O=C(c1ccc(N2CCCCC2)c([N+](=O)[O-])c1)N(c1ccccn1)c1ccccn1	43*	1	3	28	9
CCC(CC)c1nnc(NC(=O)CCN2C(=O)c3ccccc3C2=O)s1	27	4	53*	14	25
CCOC(=O)NC(=O)COC(=O)CNC(=O)c1ccc(OCC)c(OCC)c1	1	1	3	-11	14
CC(C(=O)Nc1ccccc1Oc1ccccc1)c1ccccc1 (configuration not stated)	2	6	-6	52*	12
CCCCN(CCCC)C(=O)/C=C/c1cccc([N+](=O)[O-])c1	5	-17	-14	62*	-9
C/C(=N/NC(=O)c1cc(C)[nH]n1)c1ccco1	-4	-1	-2	-17	6
Cc1ccc(-n2c(C)cc(C(=O)CSc3nncs3)c2C)cc1	56*	7	21	25	-5
